Test results reported in ChEMBL document CHEMBL1154890, “Synthesis, cytotoxicity, antiviral activity and interferon inducing ability of 6-(2-aminoethyl)-6H-indolo[2,3-b]quinoxalines” (Eur J Med Chem, 2010).

Key:
[1] = Induction of IFN activity in pig EPT cells assessed as interferon titer at 1.5 uM after 24 hrs by microscopical method; assay type: functional, Sus scrofa
How it was run: (§1)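 Compounds were added to murine fibroblast L929 or piglet testicular EPT cells. Supernatant was taken after 24 and 48 h at 37 °C, 5% CO₂. IFN titers in the supernatant were then determined on L929 and EPT cell cultures.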

[2] = tested on: Vesicular stomatitis virus; experiment: Antiviral activity against Vesicular stomatitis virus infected in mouse L929 cells assessed as inhibition of virus-induced cytopathic effect treated immediately after viral infection measured after 24 hrs; assay type: functional, organism-based; settings: L929, 24 h
How it was run: (§2)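 VSV grown in EPT or L929 cells to about 10⁶ ID₅₀/0.1 mL. Compounds in serial double dilution were added to cell monolayers at 37 °C, 5% CO₂, either 24 h before infection (preventive) or immediately after it (therapeutic). VSV was then added and cultures held 24 h. Cytopathic effect was scored microscopically. IC₅₀ is reported as −lg molar concentration giving 50% inhibition of cytopathic action, with confidence interval at P < 0.05.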

[3] = tested on: Vesicular stomatitis virus; experiment: Antiviral activity against Vesicular stomatitis virus in EPT cells assessed as inhibition of virus-induced cytopathic effect treated 24 hrs before viral infection measured after 24 hrs; assay type: functional, organism-based; how it was run: as §2
[4] = Selectivity index, CC50 for pig EPT cells to IC50 for Vesicular stomatitis virus treated 24 hrs before viral infection; assay type: functional
How it was run: (§3)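 SI = CC₅₀/IC₅₀ for each cell line and each regimen (treatment 24 h before or immediately after VSV infection). For CC₅₀, the medium on EPT or L929 monolayers was replaced with maintenance medium containing 5% newborn calf serum plus compound at 1–1000. After 24–48 h at 37 °C, 5% CO₂, cells were stained with 0.5% crystal violet in 70% ethanol and read at 540/620. CC₅₀ is the concentration giving 50% monolayer destruction.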

[5] = Selectivity index, CC50 for mouse L929 cells to IC50 for Vesicular stomatitis virus treated 24 hrs before viral infection; assay type: functional; how it was run: as §3
L929 [6] = experiment: (§4) Cytotoxicity against mouse L929 cells after 24 to 48 hrs; assay type: cell-based; settings: l929
How it was run: (§5)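 Monolayers at 37 °C, 5% CO₂; growth medium (L929: Eagle's MEM, EPT: Medium 199; both with 10% calf embryo serum and kanamycin, plus glutamine for L929) replaced by maintenance medium with 5% newborn calf serum holding compound at 1–1000. Read at 24–48 h after 0.5% crystal violet/70% ethanol staining, 540/620 nm. CC₅₀ = 50% monolayer destruction, given as −lg (M), confidence interval at P < 0.05.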

[7] = Ratio of tilorone CC50 for […] EPT cells to IC50 for Vesicular stomatitis virus treated 24 hrs before viral infection over compound CC50 for […] EPT cells to IC50 for Vesicular stomatitis virus treated 24 hrs before viral infection
[8] = tested on: Vesicular stomatitis virus; experiment: Antiviral activity against Vesicular stomatitis virus in mouse L929 cells assessed as inhibition of virus-induced cytopathic effect treated 24 hrs before viral infection measured after 24 hrs; assay type: functional, organism-based; how it was run: as §2
[9] = Selectivity index, CC50 for mouse L929 cells to IC50 for Vesicular stomatitis virus treated immediately after viral infection; assay type: functional; how it was run: as §3
[10] = Cytotoxicity against pig EPT cells after 24 to 48 hrs; assay type: cell-based, Sus scrofa; settings: for pCC50: ept; for CC50: EPT cells; how it was run: as §5
L929 [11] = experiment: Induction of IFN activity in mouse L929 cells assessed as interferon titer at 1.1 uM after 24 hrs by microscopical method; assay type: functional; how it was run: as §1
[12] = Selectivity index, CC50 for […] EPT cells to IC50 for Vesicular stomatitis virus treated immediately after viral infection; assay type: functional; how it was run: as §3
[13] = as §4; assay type: cell-based; settings: L929 cells; how it was run: as §5
[14] = tested on: Vesicular stomatitis virus; experiment: Antiviral activity against Vesicular stomatitis virus infected in EPT cells assessed as inhibition of virus-induced cytopathic effect treated immediately after viral infection measured after 24 hrs; assay type: functional, organism-based; how it was run: as §2

Row | Structure (SMILES) | Activity [1] | IC50 [2] [µM] | IC50 [3] [µM] | Ratio CC50/IC50 [4] | Ratio CC50/IC50 [5] | pCC50 (L929 [6]) | Ratio [7] | IC50 [8] [µM] | Ratio CC50/IC50 [9] | pCC50 [10] | Activity (L929 [11]) | Ratio CC50/IC50 [12] | CC50 [13] [µM] | IC50 [14] [µM] | CC50 [10] [µM]
1 | c1ccc2nc3c(nc2c1)c1ccccc1n3CCN1CCOCC1 | 16 | 4.47 | 1.62 | 1258 | 659 | 2.97 | 15 | 1.62 | 17 | 2.69 | 8 | – | – | – | –
2 | CCCCN(C)CCn1c2ccccc2c2nc3ccccc3nc21 | 32 | 2.34 | 3.02 | 68 | 388 | – | – | 1.45 | 41 | – | 16 | 43 | 562 | 4.79 | 204
3 | c1ccc2nc3c(nc2c1)c1ccccc1n3CCN1CCCC1 | 64 | 2.24 | 2.69 | 60 | 59 | – | – | 1.32 | 468 | – | 32 | 40 | 75.9 | 4.07 | 162
4 | CCN(CC)CCn1c2ccccc2c2nc3ccccc3nc21 | 32 | 2.19 | 3.39 | 139 | 499 | – | – | 1.29 | 79 | – | 64 | 76 | 646 | 6.17 | 457
5 | CCN(CC)CCOc1ccc2c(c1)C(=O)c1cc(OCCN(CC)CC)ccc1-2.Cl.Cl [TILORONE HYDROCHLORIDE] | 32 | 13.8 | 1.32 | 80 | 80 | – | – | 1.45 | 10 | – | 32 | 10 | 112 | 13.5 | 107
6 | c1ccc2nc3c(nc2c1)c1ccccc1n3CCN1CCCCCC1 | 32 | 3.8 | 2.69 | 49 | 110 | – | – | 1.29 | 62 | – | 64 | 17 | 145 | 7.94 | 132
7 | CN(C)CCn1c2ccccc2c2nc3ccccc3nc21 | 32 | 11.2 | 1.45 | 56 | 63 | – | – | 1.45 | 58 | – | 16 | 9 | 91.2 | 9.55 | 81.3
8 | c1ccc2nc3c(nc2c1)c1ccccc1n3CCN1CCCCC1 | 32 | 2.57 | 2.88 | 323 | 132 | – | – | 1.35 | 224 | – | 64 | 164 | 178 | 5.62 | 933
9 | CCCCN(CC)CCn1c2ccccc2c2nc3ccccc3nc21 | 8 | 3.39 | 13.2 | 6 | 54 | – | – | 3.16 | 27 | – | 8 | 6 | 174 | 13.2 | 83.2
10 | CCCN(CCC)CCn1c2ccccc2c2nc3ccccc3nc21 | 32 | 3.55 | 2.69 | 55 | 169 | – | – | 1.29 | 158 | – | 8 | 23 | 219 | 6.61 | 148
11 | CC1CCCCN1CCn1c2ccccc2c2nc3ccccc3nc21 (stereo unspecified) | 32 | 1.91 | 2.63 | 149 | 185 | – | – | 1.26 | 74 | – | 32 | 98 | 234 | 4.07 | 398
12 | CN1CCN(CCn2c3ccccc3c3nc4ccccc4nc32)CC1 | 32 | 4.79 | 1.45 | 57 | 71 | – | – | 1.38 | 46 | – | 4 | 17 | 97.7 | 4.68 | 81.3
13 | CC1CCN(CCn2c3ccccc3c3nc4ccccc4nc32)CC1 | 32 | 2.29 | 1.58 | 1783 | 358 | – | 20 | 1.62 | 78 | 2.55 | 8 | 142 | 575 | 20 | –
